Measurements reported in paper PMC7089611 (Febs Letters, 2012).

Columns and labels:
[1] = Secondary structural content by CD spectroscopy; assay type: physicochemical; details: 25 °C, protein 5 μM, 50 mM Tris–HCl pH 7.5, 150 mM NaCl, 0.1% β‐mercaptoethanol, CDSSTR
[2] = assay type: physicochemical; details: CD at 220 nm, protein 7 μM, 50 mM Tris–HCl pH 7.5, 150 mM NaCl, 0.1% β‐mercaptoethanol
[3] = tested on: C‐terminal domain of the HCoV‐229E N protein; experiment: Sedimentation velocity analytical ultracentrifugation: self-association; assay type: binding; details: N245–389 in the absence of the C‐terminal tail peptide
Procedure, shortened: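 C-terminal His6-tagged N-protein domain (residues 245–389) was bacterially expressed (1 mM IPTG, 37 °C, 6 h) and purified on Ni–NTA. Runs were at 20 °C and 42,000 rpm, read at 280 nm every 420 s, at 50, 30 and 10 μM protein in 50 mM Tris–HCl pH 7.5, 150 mM NaCl, 0.1% β-mercaptoethanol. Data were fit to a continuous size distribution (0.1–20.0 S).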

| Molecule | Disordered (random coil) content [1] | Helix content [1] | Sheet content [1] | Turn content [1] | melting temperature (Tm) [2] | S-value of dimer ([3]; 20 °C, dimer) | S-value of octamer ([3]; 20 °C, octamer) | S-value of tetramer ([3]; 20 °C, tetramer) | molecular mass corresponding to S-value, dimer ([3]; dimer) | molecular mass corresponding to S-value, octamer ([3]; octamer) | molecular mass corresponding to S-value, tetramer ([3]; tetramer) |
| --- | --- | --- | --- | --- | --- | --- | --- | --- | --- | --- | --- |
| N245–370: truncated C‐terminal domain of the HCoV‐229E N protein, extended C‐terminal tail that includes residue 370 (protein, left off: His6, C-terminal, state not stated) QKPRWKRQPNDDVTSNVTQCFGPRDLDHNFGSAGVVANGVKAKGYPQFAELVPSTAAMLFDSHIVSKESGNTVVLTFTTRVTVPKDHPHLGKFLEELNAFTREMQQHPLLNPSALEFNPSQTSPAT | 17% | 46% | 23% | 14% | 36.2 °C |  |  |  |  |  |  |
| N245–376: truncated C‐terminal domain of the HCoV‐229E N protein, extended C‐terminal tail that includes residue 376 (protein, left off: His6, C-terminal, state not stated) QKPRWKRQPNDDVTSNVTQCFGPRDLDHNFGSAGVVANGVKAKGYPQFAELVPSTAAMLFDSHIVSKESGNTVVLTFTTRVTVPKDHPHLGKFLEELNAFTREMQQHPLLNPSALEFNPSQTSPATAEPVRD | 15% | 47% | 22% | 16% | 36.7 °C |  |  |  |  |  |  |
| N245–382: truncated C‐terminal domain of the HCoV‐229E N protein, extended C‐terminal tail that includes residue 382 (protein, left off: His6, C-terminal, state not stated) QKPRWKRQPNDDVTSNVTQCFGPRDLDHNFGSAGVVANGVKAKGYPQFAELVPSTAAMLFDSHIVSKESGNTVVLTFTTRVTVPKDHPHLGKFLEELNAFTREMQQHPLLNPSALEFNPSQTSPATAEPVRDEVSIET | 13% | 43% | 25% | 19% | above 70 °C |  |  |  |  |  |  |
| N245–389: truncated C‐terminal domain of the HCoV‐229E N protein, extended C‐terminal tail that includes residue 389 (protein, left off: His6, C-terminal, state not stated) QKPRWKRQPNDDVTSNVTQCFGPRDLDHNFGSAGVVANGVKAKGYPQFAELVPSTAAMLFDSHIVSKESGNTVVLTFTTRVTVPKDHPHLGKFLEELNAFTREMQQHPLLNPSALEFNPSQTSPATAEPVRDEVSIETDIIDEVN | 13% | 45% | 26% | 16% | above 70 °C | approximately 2.85 | ~7.75 | ~5.30 | 31 kDa | 131 kDa | 69 kDa |
